5-HT1A blocker – antagonists of human 5-HT1a serotonin receptor. P08908. inhibition, % at 10 µM. actives 0.68% (n = 62,000). CHO 5-HT1a Ga15 NFAT-bla reporter, antagonist mode. AID 612;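 active = inhibition above the mean of all tested compounds plus 3 SD, cut at about 43% in these data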;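 also: receptor stimulated by 5-CT agonist at 100 nM near EC80; beta-lactamase reporter measured by ratiometric fluorescence of a cleavable substrate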
HTR1E agonist – activates the human 5-HT1E serotonin receptor; CHO 5-HT1E Ga15 NFAT-bla reporter, FRET; 0% DMSO wells, 100% control agonist wells; activation, % at 6 µM; actives 0.69% (n = 65,000); P28566;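 active = activation above a set limit, the screen-wide mean activation plus 3 SD, cut at about 8.5% in these data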;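 also: 100% = positive control agonist at 1 µM giving full maximal response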
Target sequence (P28566 whole entry, looked up): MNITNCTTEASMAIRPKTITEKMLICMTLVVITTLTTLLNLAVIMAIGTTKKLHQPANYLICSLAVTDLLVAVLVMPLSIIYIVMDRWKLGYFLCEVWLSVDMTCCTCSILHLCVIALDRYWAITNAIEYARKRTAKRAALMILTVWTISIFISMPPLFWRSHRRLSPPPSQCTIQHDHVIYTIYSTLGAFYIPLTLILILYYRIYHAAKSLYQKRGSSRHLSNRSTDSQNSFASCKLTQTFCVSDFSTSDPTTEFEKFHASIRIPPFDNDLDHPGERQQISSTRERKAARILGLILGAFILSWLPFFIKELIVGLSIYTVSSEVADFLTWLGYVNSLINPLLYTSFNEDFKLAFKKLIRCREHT
HTR1E antagonist – antagonists of human 5-HT1E serotonin receptor | CHO 5-HT1E Ga15 NFAT-bla reporter, FRET, antagonist | P28566 | actives 0.99% (n = 65,000) | inhibition, % at 6 µM | AID 571;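 active = inhibition above a set limit, the mean inhibition across every tested compound plus 3 SD, cut at about 29% in these data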;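 also: signal is the 460 over 535 nm emission ratio of beta-lactamase substrate; 0% = agonist plus DMSO wells and 100% = wells without agonist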
HEK293 NFkB inh – lowers PMA/ionomycin-induced NF-kB signal in HEK293 cells; HEK-293 NF-kB luciferase reporter, luminescence; inhibition, % at 3 µM; actives 0.21% (n = 62,000); AID 465;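 active = inhibition above the mean of all tested compounds plus 3 SD, cut at about 40% in these data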;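 also: 0% = stimulated DMSO wells and 100% = 10 µM reference inhibitor 5653914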
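System: NF-kB luciferase reporter HEK-293 cells | Replication: Single test | Control set: DMSO vs reference inhibitor | Evaluation: % inhibition | Schedule: 1 h pretreatment, 16 h stimulation, 37 °C | Probe or stimulus: PMA with ionomycin | Compound dosing: One dose, 3 µM | Detection: Luciferase luminescence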
Jurkat viability – cytotoxicity toward Jurkat cells; Jurkat E6.1 viability, ATP luminescence, 48 h; inhibition, % at 4 µM; actives 1.2% (n = 56,000); AID 463;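 active = inhibition above the mean inhibition of all tested compounds plus 3 SD, cut at about 28% in these data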
HTR1A agonist – activates the human 5-HT1a serotonin receptor. P08908. CHO 5-HT1a Ga15 NFAT-bla reporter, FRET ratio; 0% basal, 100% maximal reference agonist. activation, % at 10 µM. actives 0.56% (n = 65,000);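 active = activation above the screen-wide mean activation plus 3 SD, cut at about 19% in these data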;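 also: 0% = DMSO wells and 100% = 5-CT at EC100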
* marks the source's active call; other numbers are inactive results; · = no result given. The list is not random: actives were taken first. Their share in the collection is about 3.3%.

SMILES	5-HT1A blocker	HTR1E agonist	HTR1E antagonist	HEK293 NFkB inh	Jurkat viability	HTR1A agonist
CCN1C(=O)c2cccc3c(NC(=O)c4ccc(S(=O)(=O)N(C)C)cc4)ccc1c23	-6	0	2	22	-2	88*
CCCCNC1C(CC)C(CCC)C(C#N)(C#N)C1(C#N)C#N (centres undefined)	63*	-2	37*	17	12	-6
COc1ccc(/C=N/n2c(SC)nnc2-c2ccccc2)c(OC)c1OC	10	2	15	-2	68*	0
COC(=O)CCCC(=O)Nc1c(F)c(F)c(F)c(F)c1F	8	0	3	17	1	-1
CN(C)CCCN(CCCNC(=O)/C=N/O)Cc1ccccc1	·	26*	5	·	·	-3
CS(=O)(=O)Nc1ccc(S(=O)(=O)Nc2nccs2)cc1	3	10*	6	-7	-8	-3
COc1cc2c(cc1NC(=O)CCCN1C(=O)CCC1=O)oc1ccccc12	-8	0	-2	5	2	11
CC(=O)OC(Cn1ccnc1)c1ccccc1 (centres undefined)	4	0	-9	5	-11	-4
Cc1cccc(-c2noc(CCCC(=O)Nc3cccnc3)n2)c1	-8	1	0	16	6	-3
COc1ccc(C(=O)n2c(-c3ccco3)nc3ccccc32)cc1	35	2	28	23	78*	-2
O=C(CCn1c(=O)oc2ccccc21)N1CCCCCC1	-4	0	6	-2	-2	-1
CCn1c(CN2CCN(C(=O)c3ccco3)CC2)nc2c1c(=O)n(C)c(=O)n2C	-6	1	-2	-3	2	-4
COc1ccccc1C(=O)N1CCN(c2cccc(Cl)c2)CC1	28	-1	16	40*	·	0
Cc1onc(-c2ccccc2Cl)c1C(=O)N1CCN(c2ccccc2)CC1	2	0	-5	3	0	1
CCOC(=O)N1CCC(NC(=O)Cn2ncn3c(cc4sc(CC)cc43)c2=O)CC1	-11	0	-1	0	-5	0
COc1ccc(CCNc2nc(C)nc3c2oc2ccccc23)cc1OC	11	-1	8	21	·	0
Cn1c(=O)c2c(nc(CN3CCN(c4ccccc4)CC3)n2CCCc2ccccc2)n(C)c1=O	-15	0	-8	8	1	1
CCOC(=O)C(C)Oc1cccc2c(=O)n(CC(=O)NCc3ccco3)ccc12 (centres undefined)	14	0	38*	26	96*	-4
COc1ccc(-c2nnc(NC(=O)c3ccc(S(=O)(=O)N4COCC4(C)C)cc3)o2)cc1	24	0	1	24	101*	1
Cc1sc(NC(=O)c2ccco2)c(C(c2cccnc2)N2CCN(c3ccc(F)cc3)CC2)c1C (centres undefined)	0	4	-18	12	35*	2
O=C(Nc1ccc2oc(-c3ccccc3Cl)nc2c1)c1cncc(Br)c1	-8	0	2	-4	-4	64*
CC1CN(Cc2nc3c(c(=O)n(C)c(=O)n3C)n2CCc2ccccc2)CC(C)O1 (centres undefined)	0	1	10	10	4	0
Cn1ncc2c(Nc3ccc(-c4ccccc4)cc3)ncnc21	1	1	10	8	35*	-2
CCOC(=O)N1CCC(NC(=O)CC(NS(=O)(=O)c2ccc(Cl)cc2)c2ccco2)CC1 (centres undefined)	-16	1	-3	12	-1	29*
Cc1nc(SCC#N)c2c(C)c(C)sc2n1	19	2	35*	18	4	1
SMILES	5-HT1A blocker	HTR1E agonist	HTR1E antagonist	HEK293 NFkB inh	Jurkat viability	HTR1A agonist
Cn1cccc1Cc1nnc(SCC(=O)Nc2ccc3c(c2)OCO3)n1-c1ccc(F)cc1	13	0	10	19	2	-2
CCOC(=O)c1[nH]c(C)c(C(=O)Nc2cccc(Cl)c2C)c1C	5	0	15	-6	64*	-1
O=c1[nH]nc(Sc2ncnc3sccc23)n1CCc1ccccc1	33	-1	27	28	4	22*
Cc1ccc(S(=O)(=O)N2CCN(S(=O)(=O)N3CCCCC3)CC2)cc1	-9	0	-8	9	-7	4
O=C(NCC1CCCO1)c1ccc2c(=O)n(CCc3ccccc3)c(=O)[nH]c2c1 (centres undefined)	-4	1	-10	16	·	0
O=C(NCCOc1ccccc1)c1ncn[nH]1	9	0	3	3	-4	-2
Cc1ccc(-c2nnc3c4ccccc4c(C)nn23)cc1S(=O)(=O)N1CCN(C)CC1	-6	1	13	8	-4	3
COc1cccc(OCCOCCNCCO)c1	0	0	2	16	-4	42*
O=c1c2c3c(sc2nc2sc(CN4CCOCC4)cn12)CCCC3	1	0	8	5	-4	-3
CCOC(=O)N1CCC(Nc2c(NCCN3CCN(Cc4ccccc4)CC3)c(=O)c2=O)CC1	0	0	7	-3	3	0
Cc1nnc(Sc2nc3c(c(=O)[nH]c(=O)n3C)n2Cc2ccccc2Cl)s1	-19	0	-6	14	3	0
Cc1ccc(OCC(=O)N2CCC(N3CCCCCC3)CC2)cc1	·	-1	8	·	·	0
Cc1ccc(-c2nc(CN(C)C)cc(CN(C)C)c2O)cc1	2	-2	-1	-2	1	-1
CCn1c2ccccc2c2nc3ccccc3nc21	-9	0	32*	-2	2	1
COc1ccc(C(c2c(O)ccc3ccccc23)N2CCOCC2)c(OC)c1 (centres undefined)	107*	-1	16	-14	6	-7
CC(=O)NC(CCS(C)(=O)=O)C(=O)Nc1cc(Cl)ccc1Cl (centres undefined)	9	0	-5	12	-3	120*
Cn1cc(SCC(=O)Nc2nc3ccccc3s2)c2ccccc21	26	1	0	8	·	0
COc1cccc(-c2cc(C(=O)Nc3cccc(O)c3)no2)c1	2	0	-8	20	49*	-3
CC1CCCCN1Cc1nc2c(c(=O)n(C)c(=O)n2C)n1Cc1cccc2ccccc12 (centres undefined)	-1	0	-2	11	-5	-2
COc1ccc2[nH]cc(CCN=C3SCC(=O)N3C)c2c1	2	0	-6	1	13	0
Cc1cc(C)c2c(=O)n(-c3ccccc3)[nH]c2n1	-6	13*	1	-2	2	0
CCOC(=O)c1cc2sccc2n1CC(=O)N1CCc2ccccc21	25	1	44*	14	·	-1

Source: PubChem
